Consider 18 compounds from ChEMBL document CHEMBL4680253, “Hybrids of MEK inhibitor and NO donor as multitarget antitumor drugs” (Eur J Med Chem, 2020).

For data set [1], the system named is MDA-MB-231. The data set can be described thus: Antiproliferative activity against human MDA-MB-231 cells harboring KRAS G13D/BRAF G464V mutant assessed as inhibition of cell viability after 96 hrs by Celltiter-Glo assay. Format: functional, cell-based. The note with it: MDA-MB-231, 96 h. (In general: ATP-based viability assays read luminescence as a measure of living cells.)

For another data set, the system named is HL-60. The data set can be described thus: Antiproliferative activity against human HL60 cells harboring NRAS […] mutant assessed as inhibition of cell viability after 96 hrs by Celltiter-Glo assay. The note with it: HL-60, 96 h. Format: functional, cell-based.
A short description of data set [2]: Antiproliferative activity against human A375 cells harboring BRAF V600E mutant assessed as inhibition of cell viability after 96 hrs by Celltiter-Glo assay. Format: functional, cell-based, A375/R. The note with it: A-375, 96 h.
In a further data set the test system is HCT-116. As to the kind of experiment: Antiproliferative activity against human HCT116 cells harboring KRAS G13D mutant assessed as inhibition of cell viability after 96 hrs by Celltiter-Glo assay. Format: functional, cell-based. The note with it: HCT-116, 96 h.
For another data set, the system named is A549. The data set can be described thus: Antiproliferative activity against human A549 cells harboring KRAS G12S mutant assessed as inhibition of cell viability after 96 hrs by Celltiter-Glo assay. Format: functional, cell-based. The settings on record: A549, 96 h.
A short description of data set [3]: Prodrug release in human HCT-116 cells assessed as increase in intracellular NO level at 100 uM measured after 2 hr by DAF-FM DA reagent based laser confocal scanning microscopy. The note with it: hct-116, 2 h.
Another data set has as its system Vero. As to the kind of experiment: Cytotoxicity against African green monkey Vero cells assessed as reduction in cell viability after 96 hrs by Celltiter-Glo assay. Format: cell-based. The settings on record: Chlorocebus sabaeus. Summed up: (§1)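 Cells kept at 37 °C in humidified 5% CO2 with 10% FBS; Vero in DMEM, HL7702 in RPMI-1640. Compounds added to plated cells and incubated 96 h at 37 °C. Viability read by CellTiter-Glo reagent added directly to the wells. IC50 fitted from the readings.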

For data set [4], the system named is MDA-MB-231. The data set can be described thus: Induction of apoptosis in human MDA-MB-231 cells assessed as late apoptotic cells at 10 uM incubated for 24 hrs by AnnexinV-FITC and propidium iodide staining based flow cytometry (reference value: 3.54%). Format: functional. On the technique in general: A flow cytometer gives signals particle by particle.
The subject of data set [5] is MDA-MB-231. As to the kind of experiment: Induction of apoptosis in human MDA-MB-231 cells assessed as early apoptotic cells at 10 uM incubated for 24 hrs by AnnexinV-FITC and propidium iodide staining based flow cytometry (reference value: 4.4%). Format: functional.
Data set [6] has as its system MDA-MB-231. As to the kind of experiment: Induction of apoptosis in human MDA-MB-231 cells assessed as viable cells at 10 uM incubated for 24 hrs by AnnexinV-FITC and propidium iodide staining based flow cytometry (reference value: 90.962%). The settings on record: read-out: Activity. Format: functional.
Another data set has as its system L02. As to the kind of experiment: Cytotoxicity against human HL7702 cells assessed as reduction in cell viability after 96 hrs by Celltiter-Glo assay. Format: cell-based. The settings on record: L02, 96 h. In short, it runs like this: as §1
Data set [7] concerns MDA-MB-231. As to the kind of experiment: Induction of apoptosis in human MDA-MB-231 cells assessed as necrotic cells at 10 uM incubated for 24 hrs by AnnexinV-FITC and propidium iodide staining based flow cytometry (reference value: 1.084%). Format: functional.

Each structure is given as a SMILES string.

For orientation: IC50 means the concentration needed to halve the response being measured. Regarding `Cc1c(Cc2cccc(NS(=O)(=O)NC(C)C)c2F)c(=O)oc2cc(OCCO)ccc12`, the IC50 in the data set on MDA-MB-231 [1] is 2380 nM; in the data set with HL-60, 140 nM; in data set [2], 150 nM; in the data set with HCT-116, 5090 nM; with A549 it was greater than 5000 nM. Also, in data set [3], the Drug metabolism result was “Metabolite_Notdetected”.
Consider `CCOC(=O)N1CCN(/[N+]([O-])=N/Oc2ccc([N+](=O)[O-])cc2[N+](=O)[O-])CC1`, for which the IC50 was found to be 1160 nM with Vero; 2900 nM with MDA-MB-231 [1]; 530 nM in the data set on HL-60; 1990 nM in the data set on L02; 1990 nM in [2]; 500 nM in the data set with HCT-116. Also, in the data set with A549, the IC50 was determined as 690 nM. Further, the Activity in the data set with MDA-MB-231 [4] is reported as 19.2%; in the data set on MDA-MB-231 [5], 27.1%; with MDA-MB-231 [7], 2.444%. In addition, the viability at 10 µM with MDA-MB-231 [6] is 51.2%. For the same compound, the Drug metabolism result in data set [3] is recorded as “Metabolite_Detected”.
For `CNS(=O)(=O)Nc1cccc(Cc2c(C)c3ccc(OCCO)cc3oc2=O)c1F`, the IC50 in the data set on MDA-MB-231 [1] is 2190 nM; in the data set with HL-60 it was 100 nM; in data set [2], 150 nM; in the data set with HCT-116, 3470 nM; in the data set with A549, greater than 5000 nM. Besides, the Drug metabolism result in data set [3] is listed as “Metabolite_Notdetected”.
Turning to `CONS(=O)(=O)Nc1cccc(Cc2c(C)c3ccc(OCCOc4no[n+]([O-])c4S(=O)(=O)c4ccccc4)cc3oc2=O)c1F`, the IC50 in the data set on MDA-MB-231 [1] was 310 nM; in the data set with HL-60, 5640 nM; in [2], 870 nM; in the data set on HCT-116, 1010 nM; in the data set with A549, 3750 nM. Moreover, in data set [3], the Drug metabolism result was “Metabolite_Detected”.
For `CC(=O)Nc1cccc(-n2c(=O)n(C3CC3)c(=O)c3c(Nc4ccc(I)cc4F)n(C)c(=O)c(C)c32)c1` [TRAMETINIB], the IC50 in the data set on MDA-MB-231 [1] was determined as 18 nM; in the data set on HL-60 it was 3 nM; in data set [2], 2.4 nM; with HCT-116 it was 19 nM; with A549 it was 460 nM.
With `Cc1c(Cc2cccc(NS(=O)(=O)NCC(F)(F)F)c2F)c(=O)oc2cc(OCCOc3no[n+]([O-])c3S(=O)(=O)c3ccccc3)ccc12`, the IC50 with MDA-MB-231 [1] worked out at 130 nM; with HL-60 it was 270 nM; in [2], 500 nM; in the data set on HCT-116, 610 nM; in the data set with A549, 2510 nM. The Drug metabolism entry in data set [3] was “Metabolite_Detected”.
Turning to `Cc1c(Cc2cccc(NS(=O)(=O)NCCC#N)c2F)c(=O)oc2cc(OCCOc3no[n+]([O-])c3S(=O)(=O)c3ccccc3)ccc12`, the IC50 with MDA-MB-231 [1] stood at 270 nM; in the data set with HL-60 it was 640 nM; in data set [2], 660 nM; in the data set with HCT-116, 760 nM; in the data set on A549, 2610 nM. Also, in [3], the Drug metabolism result was “Metabolite_Detected”.
With `CNS(=O)(=O)Nc1cccc(Cc2c(C)c3ccc(OCCCCO)cc3oc2=O)c1F`, the IC50 was 3200 nM with MDA-MB-231 [1], 7350 nM with HCT-116 and greater than 5000 nM with A549. The Drug metabolism entry in [3] is “Metabolite_Notdetected”.
For `CCNS(=O)(=O)Nc1cccc(Cc2c(C)c3ccc(OCCO)cc3oc2=O)c1F`, the IC50 is 2480 nM in the data set on MDA-MB-231 [1]; 150 nM in the data set on HL-60; 200 nM in [2]; 5790 nM in the data set with HCT-116; greater than 5000 nM with A549. Also, the Drug metabolism result in data set [3] is listed as “Metabolite_Notdetected”.
In the case of `Cc1c(Cc2cccc(NS(=O)(=O)NCCC#N)c2F)c(=O)oc2cc(OCCO)ccc12`, the IC50 was 5490 nM with MDA-MB-231 [1]; 390 nM with HL-60; 650 nM in data set [2]; 15400 nM in the data set on HCT-116; greater than 5000 nM with A549. Also, the Drug metabolism entry in [3] is “Metabolite_Notdetected”.
Take `COCCNS(=O)(=O)Nc1cccc(Cc2c(C)c3ccc(OCCO)cc3oc2=O)c1F`: the IC50 is 2990 nM in the data set with MDA-MB-231 [1]; 250 nM with HL-60; 360 nM in data set [2]; 6500 nM with HCT-116; greater than 5000 nM in the data set with A549. The Drug metabolism result in data set [3] is listed as “Metabolite_Notdetected”.
Turning to `Cc1c(Cc2cccc(NS(=O)(=O)NC(C)C)c2F)c(=O)oc2cc(OCCOc3no[n+]([O-])c3S(=O)(=O)c3ccccc3)ccc12`, the IC50 in the data set with MDA-MB-231 [1] was 860 nM; in the data set on HL-60 it was 550 nM; in [2], 970 nM; in the data set with HCT-116, 1230 nM; with A549, 2990 nM. For the same compound, the Drug metabolism entry in data set [3] was “Metabolite_Detected”.
In the case of `CNS(=O)(=O)Nc1cccc(Cc2c(C)c3ccc(OCCCO)cc3oc2=O)c1F`, the IC50 with MDA-MB-231 [1] was 1900 nM; with HCT-116, 5340 nM; in the data set on A549 it was greater than 5000 nM. For the same compound, the Drug metabolism entry in data set [3] is on record as “Metabolite_Notdetected”.
Take `CCNS(=O)(=O)Nc1cccc(Cc2c(C)c3ccc(OCCOc4no[n+]([O-])c4S(=O)(=O)c4ccccc4)cc3oc2=O)c1F`: the IC50 turned out to be 180 nM in the data set on MDA-MB-231 [1]; 290 nM with HL-60; 540 nM in [2]; 720 nM in the data set on HCT-116; 2570 nM in the data set on A549. Moreover, the Drug metabolism entry in data set [3] is given as “Metabolite_Detected”.
For `CNS(=O)(=O)Nc1cccc(Cc2c(C)c3ccc(OCCCCOc4no[n+]([O-])c4S(=O)(=O)c4ccccc4)cc3oc2=O)c1F`, the IC50 stood at 2980 nM in the data set with Vero; 200 nM with MDA-MB-231 [1]; 1930 nM in the data set on L02; 2780 nM in the data set on HCT-116; 3490 nM in the data set with A549. Further, in data set [3], the Drug metabolism entry was “Metabolite_Detected”.
Regarding `CONS(=O)(=O)Nc1cccc(Cc2c(C)c3ccc(OCCO)cc3oc2=O)c1F`, in [3], the Drug metabolism result is on record as “Metabolite_Notdetected”.
With `Cc1c(Cc2cccc(NS(=O)(=O)NCC(F)(F)F)c2F)c(=O)oc2cc(OCCO)ccc12`, the IC50 was 7720 nM in the data set with MDA-MB-231 [1]; 780 nM in the data set on HL-60; 930 nM in [2]; 10300 nM in the data set on HCT-116; greater than 5000 nM in the data set on A549. Also, the Drug metabolism result in [3] is “Metabolite_Notdetected”.
Consider `COCCNS(=O)(=O)Nc1cccc(Cc2c(C)c3ccc(OCCOc4no[n+]([O-])c4S(=O)(=O)c4ccccc4)cc3oc2=O)c1F`, for which the IC50 is 380 nM with MDA-MB-231 [1]; 310 nM with HL-60; 540 nM in [2]; 710 nM in the data set on HCT-116; 2270 nM in the data set on A549. In addition, in [3], the Drug metabolism result was “Metabolite_Detected”.
